Activity calls are given as the source filed them. The calls are words filed in the database; no cut-off is given here.
How the values were obtained:
BaF3 [1] = assay: Inhibition of EGFR-C797S/T790M/del19 mutant in mouse BaF3 cells assessed as reduction in S6 phosphorylation at 10 to 1000 nM by Western blotting analysis; assay type: cell-based; details: dose 10-1000 nM
PC-9 [2] = assay type: functional, organism-based; details: Homo sapiens, dose 50.0 mg/kg, route po, time 15.0 day
[3] = tested on: Ba/F3 EGFR-Del19/T790M/C797S; assay: Cytotoxicity against mouse Ba/F3 EGFR-Del19/T790M/C797S cells assessed as inhibition of cell viability by measuring fold change at 300 nM incubated for 72 hrs in presence of cetuximab by CellTiter-Glo assay; assay type: functional, cell-based
PC-9 [4] = assay: Inhibition of EGFR T790M/del19 mutant in human PC-9 cells assessed as reduction in Akt phosphorylation at 10 to 1000 nM by Western blotting analysis; assay type: cell-based; details: dose 10-1000 nM
NCI-H460 = assay: Anticancer activity against KRAS-mutated human NCI-H460 cells assessed as reduction in cell viability at 1 to 10000 nM incubated for 72 hrs by CellTiter-Glo assay; assay type: functional, cell-based; details: dose 1-10000 nM
PC-9 [5] = assay: Inhibition of EGFR T790M/del19 mutant in human PC-9 cells assessed as reduction in ERK phosphorylation at 10 to 1000 nM by Western blotting analysis; assay type: cell-based; details: dose 10-1000 nM
PC-9 [6] = assay type: functional, organism-based; details: Homo sapiens, dose 50.0 mg/kg, route po, time 60.0 day
BaF3 [7] = assay: Inhibition of EGFR-C797S/T790M/del19 mutant in mouse BaF3 cells assessed as reduction in S6 protein level at 10 to 1000 nM by Western blotting analysis; assay type: cell-based; details: dose 10-1000 nM
BaF3 [8] = assay: Inhibition of EGFR-C797S/T790M/del19 mutant in mouse BaF3 cells assessed as reduction in Akt phosphorylation at 10 to 1000 nM by Western blotting analysis; assay type: cell-based; details: dose 10-1000 nM
PC-9 [9] = assay: Anti-tumor activity against EGFR T790M/del19 mutant expressing gefitinib-resistant human PC-9 cells xenografted in Balb-c nu/nu mouse assessed as prolonged survival at 50 mg/kg, po administered for 42 days; assay type: functional, organism-based; details: time 42.0 day
BaF3 [10] = assay: Inhibition of EGFR-C797S/T790M/del19 mutant in mouse BaF3 cells assessed as reduction in ERK phosphorylation at 10 to 1000 nM by Western blotting analysis; assay type: cell-based; details: dose 10-1000 nM
BaF3 [11] = assay: Inhibition of EGFR-C797S/T790M/del19 mutant in mouse BaF3 cells assessed as reduction in EGFR phosphorylation at 10 to 1000 nM by Western blotting analysis; assay type: cell-based; details: dose 10-1000 nM
BaF3 [12] = assay: Inhibition of EGFR-C797S/T790M/del19 mutant in mouse BaF3 cells assessed as reduction in Akt protein level at 10 to 1000 nM by Western blotting analysis; assay type: cell-based; details: dose 10-1000 nM
BaF3 [13] = assay: Inhibition of EGFR-C797S/T790M/del19 mutant in mouse BaF3 cells assessed as reduction in ERK protein level at 10 to 1000 nM by Western blotting analysis; assay type: cell-based; details: dose 10-1000 nM
PC-9 [14] = assay: Inhibition of EGFR T790M/del19 mutant in human PC-9 cells assessed as reduction in EGFR phosphorylation at 10 to 1000 nM by Western blotting analysis; assay type: cell-based; details: dose 10-1000 nM
A549 = assay: Anticancer activity against KRAS-mutated human A549 cells assessed as reduction in cell viability at 1 to 10000 nM incubated for 72 hrs by CellTiter-Glo assay; assay type: functional, cell-based; details: dose 1-10000 nM
PC-9 [15] = assay type: functional, organism-based; details: Homo sapiens, dose 50.0 mg/kg, route po, time 60.0 day; remark: listed apart in the source
PC-9 [16] = assay: Inhibition of EGFR T790M/del19 mutant in human PC-9 cells assessed as reduction in S6 phosphorylation at 10 to 1000 nM by Western blotting analysis; assay type: cell-based; details: dose 10-1000 nM
PC-9 [17] = assay: Anti-tumor activity against EGFR T790M/del19 mutant expressing gefitinib-resistant human PC-9 cells xenografted in Balb-c nu/nu mouse assessed as growth inhibition at 50 mg/kg, po administered for 42 days; assay type: functional, organism-based; details: time 42.0 day
How it was run: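 Balb-c nu/nu mice were implanted subcutaneously with 6×10^6 PC9-triple-mutant or PC9-T790M cells in 100 µl 1:2 Matrigel. At a mean tumour volume of ~200 mm³, mice were randomized (top and bottom 5% excluded) and dosed once daily by oral gavage. Caliper volume (0.5×L×W²) was measured twice weekly and expressed relative to day 0. n≥6 per group; Mann-Whitney U test.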

C=CC(=O)Nc1cc(Nc2nccc(-c3cn(C)c4ccccc34)n2)c(OC)cc1N(C)CCN(C)C
inhibition (BaF3 [1]): inactive
Activity (PC-9 [2]): inactive
Activity [3]: inactive
inhibition (PC-9 [4]): Active
Activity (NCI-H460): Active
inhibition (PC-9 [5]): Active
inhibition (PC-9 [6]): Active
inhibition (BaF3 [7]): inactive
inhibition (BaF3 [8]): inactive
Activity (PC-9 [9]): Active
inhibition (BaF3 [10]): inactive
inhibition (BaF3 [11]): inactive
inhibition (BaF3 [12]): inactive
inhibition (BaF3 [13]): inactive
inhibition (PC-9 [14]): Active
Activity (A549): Active
inhibition (PC-9 [15]): Active
inhibition (PC-9 [16]): Active
Activity (PC-9 [17]): Active

Source: ChEMBL document CHEMBL5705906 (Nat Commun, 2017)
